Data from ChEMBL document CHEMBL3045743, “Synthesis and herbicidal activity of isoindoline-1,3-dione substituted benzoxazinone derivatives containing a carboxylic ester group” (J Agric Food Chem, 2009).

Key:
Abutilon theophrasti [1] = assay: Post-emergence herbicidal activity against Abutilon theophrasti (velvetleaf) assessed as growth inhibition at 75 g.a.i./ha applied at two-leaf stage measured after 15 days; format: functional; settings: 360 h, read-out: GI
Procedure, shortened: (§1)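 Pot-grown weeds sown 5 mm deep in greenhouse clay soil (pH 6.5, 1.7% organic matter, CEC 12.9 cmol/kg) at 22-25 °C. Stock diluted with water and sprayed post-emergence: dicots at 2-leaf stage, monocots at 1-leaf stage. Untreated and DMF solvent controls were included. % growth inhibition was scored visually versus untreated controls after 15 days. Triplicates averaged.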

Setaria viridis [2] = assay: Post-emergence herbicidal activity against Setaria viridis (green foxtail) assessed as growth inhibition at 15 g.a.i./ha applied at one-leaf stage measured after 15 days; format: functional; settings: 360 h, read-out: GI; procedure, shortened: as §1
Echinochloa crus-galli [3] = assay: Pre-emergence herbicidal activity against Echinochloa crus-galli (barnyard grass) assessed as growth inhibition at 7.5 g.a.i./ha applied 24 hr after seeds were sown measured after 15 days; format: functional; settings: read-out: GI
Procedure, shortened: (§2)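 Weeds sown 5 mm deep in pots of greenhouse clay soil (pH 6.5, 37.5% clay, CEC 12.9 cmol/kg) and grown at 22-25 °C. Water-diluted formulation was applied pre-emergence 24 h after sowing. Untreated and DMF solvent controls were included. Growth inhibition was visually rated in % against untreated controls after 15 days, as the mean of triplicates.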

Setaria viridis [4] = assay: Post-emergence herbicidal activity against Setaria viridis (green foxtail) assessed as growth inhibition at 75 g.a.i./ha applied at one-leaf stage measured after 15 days; format: functional; settings: 360 h, read-out: GI; procedure, shortened: as §1
Oryza sativa = assay: Phytotoxicity against Oryza sativa (rice) assessed as growth inhibition at 7.5 to 60 g.a.i/ha post-emergent application measured after 15 days by greenhouse crop selectivity assay; format: organism-based, L.; settings: in vivo, other, 360 h
Procedure, shortened: (§3)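 Postemergence crop selectivity test on pot-grown plants in a greenhouse, in clay soil (pH 6.5, 1.7% organic matter, CEC 12.9 cmol/kg). Stock was diluted with water and sprayed at 60, 30, 15 or 7.5 g a.i./ha, in triplicate. Growth inhibition was rated visually against untreated controls after 15 days and given as the triplicate mean percentage.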

Abutilon theophrasti [5] = assay: Pre-emergence herbicidal activity against Abutilon theophrasti (velvetleaf) assessed as growth inhibition at 7.5 g.a.i./ha applied 24 hr after seeds were sown measured after 15 days; format: functional; settings: read-out: GI; procedure, shortened: as §2
Glycine max [6] = assay: Phytotoxicity against Glycine max (soybean) assessed as growth inhibition at 150 g.a.i/ha pre-emergent application measured after 15 days by greenhouse crop selectivity assay; format: organism-based; settings: in vivo, other, 360 h
Procedure, shortened: (§4)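 Pre-emergence greenhouse crop selectivity test on pot-grown plants in clay soil (pH 6.5, 1.7% organic matter, 37.5% clay, CEC 12.9 cmol/kg). Stock solutions were diluted with water and applied at 300, 150, 75 or 37.5 g a.i./ha, in triplicate. After 15 days, phytotoxicity was scored visually against untreated controls as % crop growth inhibition, averaged over the triplicates.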

Amaranthus [7] = assay: Pre-emergence herbicidal activity against Amaranthus ascendens assessed as growth inhibition at 75 g.a.i./ha applied 24 hr after seeds were sown measured after 15 days; format: functional; settings: read-out: GI; procedure, shortened: as §2
Glycine max [8] = assay: Phytotoxicity against Glycine max (soybean) assessed as growth inhibition at 37.5 g.a.i/ha pre-emergent application measured after 15 days by greenhouse crop selectivity assay; format: organism-based; settings: in vivo, other, 360 h; procedure, shortened: as §4
Zea mays = assay: Phytotoxicity against Zea mays (maize) assessed as growth inhibition at 7.5 to 60 g.a.i/ha post-emergent application measured after 15 days by greenhouse crop selectivity assay; format: organism-based; settings: in vivo, other, 360 h; procedure, shortened: as §3
Chenopodium album [9] = assay: Pre-emergence herbicidal activity against Chenopodium album assessed as growth inhibition at 15 g.a.i./ha applied 24 hr after seeds were sown measured after 15 days; format: functional; settings: read-out: GI; procedure, shortened: as §2
[10] = tested on: Brassica rapa subsp. oleifera; assay: Phytotoxicity against Brassica rapa subsp. oleifera assessed as growth inhibition at 75 g.a.i/ha pre-emergent application measured after 15 days by greenhouse crop selectivity assay; format: functional; settings: pre-emergence, 360 h, read-out: GI
Procedure, shortened: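 Pot-grown crop in greenhouse clay soil (pH 6.5, 1.7% organic matter, 37.5% clay, CEC 12.9 cmol/kg). Stock diluted with water and applied pre-emergence at 300, 150, 75 or 37.5 g a.i./ha. Cultivated 15 days, then phytotoxicity scored visually as % growth inhibition versus untreated controls. Triplicate treatments, averaged.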

Amaranthus spinosus [11] = assay: Pre-emergence herbicidal activity against Amaranthus spinosus assessed as growth inhibition at 15 g.a.i./ha applied 24 hr after seeds were sown measured after 15 days; format: functional; settings: read-out: GI; procedure, shortened: as §2
Abutilon theophrasti [12] = assay: Pre-emergence herbicidal activity against Abutilon theophrasti (velvetleaf) assessed as growth inhibition at 37.5 g.a.i./ha applied 24 hr after seeds were sown measured after 15 days; format: functional; settings: read-out: GI; procedure, shortened: as §2
Digitaria sanguinalis = assay: Post-emergence herbicidal activity against Digitaria sanguinalis (hairy crabgrass) assessed as growth inhibition at 7.5 g.a.i./ha applied at one-leaf stage measured after 15 days; format: functional; settings: 360 h, read-out: GI; procedure, shortened: as §1
Abutilon theophrasti [13] = assay: Post-emergence herbicidal activity against Abutilon theophrasti (velvetleaf) assessed as growth inhibition at 37.5 g.a.i./ha applied at two-leaf stage measured after 15 days; format: functional; settings: 360 h, read-out: GI; procedure, shortened: as §1
Echinochloa crus-galli [14] = assay: Post-emergence herbicidal activity against Echinochloa crus-galli (barnyard grass) assessed as growth inhibition at 7.5 g.a.i./ha applied at one-leaf stage measured after 15 days; format: functional; settings: 360 h, read-out: GI; procedure, shortened: as §1
Amaranthus [15] = assay: Post-emergence herbicidal activity against Amaranthus ascendens assessed as growth inhibition at 75 g.a.i./ha applied at two-leaf stage measured after 15 days; format: functional; settings: 360 h, read-out: GI; procedure, shortened: as §1
[16] = Phytotoxicity against Triticum aestivum (wheat) assessed as growth inhibition at 150 g.a.i/ha pre-emergent application measured after 15 days by greenhouse crop selectivity assay; format: organism-based; settings: in vivo, 150 g.a.i/ha, read-out: GI; procedure, shortened: as §4
Arachis hypogaea = assay: Phytotoxicity against Arachis hypogaea (peanut) assessed as growth inhibition at 150 g.a.i/ha pre-emergent application measured after 15 days by greenhouse crop selectivity assay; format: organism-based; settings: in vivo, other, 360 h; procedure, shortened: as §4
Setaria viridis [17] = assay: Post-emergence herbicidal activity against Setaria viridis (green foxtail) assessed as growth inhibition at 7.5 g.a.i./ha applied at one-leaf stage measured after 15 days; format: functional; settings: 360 h, read-out: GI; procedure, shortened: as §1
Chenopodium album [18] = assay: Pre-emergence herbicidal activity against Chenopodium album assessed as growth inhibition at 75 g.a.i./ha applied 24 hr after seeds were sown measured after 15 days; format: functional; settings: read-out: GI; procedure, shortened: as §2
Glycine max [19] = assay: Phytotoxicity against Glycine max (soybean) assessed as growth inhibition at 300 g.a.i/ha pre-emergent application measured after 15 days by greenhouse crop selectivity assay; format: organism-based; settings: in vivo, other, 360 h; procedure, shortened: as §4
Echinochloa crus-galli [20] = assay: Post-emergence herbicidal activity against Echinochloa crus-galli (barnyard grass) assessed as growth inhibition at 75 g.a.i./ha applied at one-leaf stage measured after 15 days; format: functional; settings: 360 h, read-out: GI; procedure, shortened: as §1
Chenopodium album [21] = assay: Post-emergence herbicidal activity against Chenopodium album assessed as growth inhibition at 75 g.a.i./ha applied at two-leaf stage measured after 15 days; format: functional; settings: 360 h, read-out: GI; procedure, shortened: as §1
Triticum aestivum = assay: Phytotoxicity against Triticum aestivum (wheat) assessed as growth inhibition at 37.5 g.a.i/ha pre-emergent application measured after 15 days by greenhouse crop selectivity assay; format: organism-based; settings: in vivo, other, 360 h; procedure, shortened: as §4
Setaria viridis [22] = assay: Pre-emergence herbicidal activity against Setaria viridis (green foxtail) assessed as growth inhibition at 37.5 g.a.i./ha applied 24 hr after seeds were sown measured after 15 days; format: functional; settings: read-out: GI; procedure, shortened: as §2
Amaranthus spinosus [23] = assay: Pre-emergence herbicidal activity against Amaranthus spinosus assessed as growth inhibition at 37.5 g.a.i./ha applied 24 hr after seeds were sown measured after 15 days; format: functional; settings: read-out: GI; procedure, shortened: as §2

| Compound | inhibition of growth at 75 g/ha (Abutilon theophrasti [1]) [%] | inhibition of growth at 15 g/ha (Setaria viridis [2]) [%] | inhibition of growth at 7.5 g/ha (Echinochloa crus-galli [3]) [%] | inhibition of growth at 75 g/ha (Setaria viridis [4]) [%] | Activity (Oryza sativa) | inhibition of growth at 7.5 g/ha (Abutilon theophrasti [5]) [%] | inhibition of growth at 75 g/ha (Amaranthus [7]) [%] | growth inhibition (GI) (Glycine max [8]) | Activity (Zea mays) | inhibition of growth at 15 g/ha (Chenopodium album [9]) [%] | inhibition of growth at 75 g/ha [10] [%] | inhibition of growth at 15 g/ha (Amaranthus spinosus [11]) [%] | inhibition of growth at 37.5 g/ha (Abutilon theophrasti [12]) [%] | inhibition of growth at 7.5 g/ha (Digitaria sanguinalis) [%] | inhibition of growth at 37.5 g/ha (Abutilon theophrasti [13]) [%] | inhibition of growth at 7.5 g/ha (Echinochloa crus-galli [14]) [%] | inhibition of growth at 75 g/ha (Amaranthus [15]) [%] | growth inhibition (GI) (Arachis hypogaea) | inhibition of growth at 7.5 g/ha (Setaria viridis [17]) [%] | inhibition of growth at 75 g/ha (Chenopodium album [18]) [%] | other results |
| --- | --- | --- | --- | --- | --- | --- | --- | --- | --- | --- | --- | --- | --- | --- | --- | --- | --- | --- | --- | --- | --- |
| CCOC(=O)C(C)N1C(=O)C(C)Oc2cc(F)c(N3C(=O)C4=C(CCCC4)C3=O)cc21 (stereo not drawn) | > 80 | 30 | 0 | > 80 | Toxic | 0 | > 80 | Not Active | Toxic | 100 | > 10 | 95 | 20 | 20 | 100 | 10 | > 80 | Not Active | 20 | > 80 | growth inhibition (GI) (Glycine max [6]): Not Active; inhibition at 360 h [16]: > 10%; growth inhibition (GI) (Glycine max [19]): Not Active; inhibition of growth at 75 g/ha (Echinochloa crus-galli [20]): > 80%; inhibition of growth at 75 g/ha (Chenopodium album [21]): > 80%; growth inhibition (GI) (Triticum aestivum): Not Active; inhibition of growth at 37.5 g/ha (Setaria viridis [22]): 60%; inhibition of growth at 37.5 g/ha (Amaranthus spinosus [23]): 100% |
| C#CCN1C(=O)COc2cc(F)c(N3C(=O)C4=C(CCCC4)C3=O)cc21 [FLUMIOXAZIN] | > 80 | 90 | 0 | > 80 | Toxic | 50 | > 80 | Not Active | Toxic | 100 | > 10 | 100 | 100 | 80 | 100 | 50 | > 80 | Not Active | 80 | > 80 | inhibition at 360 h [16]: > 10%; inhibition of growth at 75 g/ha (Echinochloa crus-galli [20]): > 80%; inhibition of growth at 75 g/ha (Chenopodium album [21]): > 80%; inhibition of growth at 37.5 g/ha (Setaria viridis [22]): 80%; inhibition of growth at 37.5 g/ha (Amaranthus spinosus [23]): 100% |
| CCOC(=O)C(CC)N1C(=O)C(C)Oc2cc(F)c(N3C(=O)C4=C(CCCC4)C3=O)cc21 (stereo not drawn) | > 80 | 30 | 0 | > 80 | Toxic | 0 | > 80 | Not Active | Toxic | 100 | > 10 | 100 | 70 | 40 | 100 | 0 | > 80 | Not Active | 20 | > 80 | growth inhibition (GI) (Glycine max [6]): Not Active; growth inhibition (GI) (Glycine max [19]): Not Active; inhibition of growth at 75 g/ha (Echinochloa crus-galli [20]): > 80%; inhibition of growth at 75 g/ha (Chenopodium album [21]): > 80%; growth inhibition (GI) (Triticum aestivum): Not Active; inhibition of growth at 37.5 g/ha (Setaria viridis [22]): 0%; inhibition of growth at 37.5 g/ha (Amaranthus spinosus [23]): 100% |
| COC(=O)C(C)N1C(=O)C(C)Oc2cc(F)c(N3C(=O)C4=C(CCCC4)C3=O)cc21 (stereo not drawn) | > 80 | 50 | 0 | > 80 | Toxic | 50 | > 80 | Not Active | Toxic | 100 | > 10 | 100 | 70 | 10 | 100 | 10 | > 80 | Not Active | 10 | > 80 | growth inhibition (GI) (Glycine max [6]): Not Active; inhibition at 360 h [16]: > 10%; growth inhibition (GI) (Glycine max [19]): Not Active; inhibition of growth at 75 g/ha (Echinochloa crus-galli [20]): > 80%; inhibition of growth at 75 g/ha (Chenopodium album [21]): > 80%; growth inhibition (GI) (Triticum aestivum): Not Active; inhibition of growth at 37.5 g/ha (Setaria viridis [22]): 80%; inhibition of growth at 37.5 g/ha (Amaranthus spinosus [23]): 100% |
